Data set [1] is described as follows: Antagonist activity at Beta-catenin/TCF in rat IEC-6 cells assessed as inhibition of Wnt-3a-induced axin2 expression preincubated for 6 hrs followed by Wnt-3a induction measured after 12 hrs by qPCR analysis. It is filed as cell-based. The essentials:
(§1)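 IEC-6 rat intestinal epithelial cells given compound at a range of concentrations for 6 h, then recombinant mouse Wnt-3a (50 ng/mL) added for 12 h. Target transcript quantified by qPCR with gene-specific primers, normalised to U6. The Wnt-3a-stimulated level with no compound is set to 100%. IC50 taken from concentration-response; mean ± SEM reported where available.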
(In general: In qPCR the cycle at which signal appears reflects the starting amount.)

In data set [2] the test system is Liver. Put plainly: Metabolic stability in mouse liver microsomes assessed as half life at 1 uM after 1 to 60 mins by LC-MS analysis. It counts as ADME, Microsome. The essentials:
(§2)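 Compound (1 μM) incubated at 37°C with mouse liver microsomes to assess metabolic stability.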
Background: Liver microsomes are a subcellular fraction often used to study metabolism.

Data set [3] deals with Liver. In words: Metabolic stability in mouse liver microsomes assessed as compound remaining at 1 uM after 3 mins by LC-MS analysis. It counts as ADME, Microsome. The settings on record: 0.05 h. The method in brief: as §2
A short description of data set [4]: Metabolic stability in mouse liver microsomes assessed as compound remaining at 1 uM after 10 mins by LC-MS analysis. It is filed as ADME, Microsome. The settings on record: read-out: Stability. The method in brief: as §2
A short description of data set [5]: Metabolic stability in mouse liver microsomes assessed as compound remaining at 1 uM after 60 mins by LC-MS analysis. It is filed as ADME, Microsome. The following applies: read-out: Stability. The method in brief:
as §2

Data set [6] can be described thus: Metabolic stability in mouse liver microsomes assessed as compound remaining at 1 uM after 30 mins by LC-MS analysis. The settings on record: read-out: Stability. It counts as ADME, Microsome. The essentials: as §2
A short description of data set [7]: Antagonist activity at Beta-catenin/TCF in rat IEC-6 cells assessed as inhibition of Wnt-3a-induced lgr5 expression preincubated for 6 hrs followed by Wnt-3a induction measured after 12 hrs by qPCR analysis. It is filed as cell-based. The essentials: as §1
Data set [8] deals with DLD-1. In words: Antiproliferative activity against human DLD1 cells assessed as inhibition of colony formation at 0.3 to 0.5 uM after 2 weeks by crystal violet staining-based assay. It counts as functional, cell-based. The essentials: (§3)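 Cells seeded in medium with 10% serum containing the test compound, kept in the dark; surviving colonies counted two weeks after plating. Colony counts are from two independent experiments at each concentration, each run in triplicate.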

Data set [9] concerns RKO. In words: Antiproliferative activity against human RKO cells assessed as inhibition of colony formation at 0.3 to 0.5 uM after 2 weeks by crystal violet staining-based assay. It is filed as functional, cell-based. The method in brief:
as §3

The subject of data set [10] is IEC-6. In words: Antagonist activity at Beta-catenin/TCF in rat IEC-6 cells assessed as inhibition of Wnt-3a-induced axin2 expression up to 69 uM preincubated for 6 hrs followed by Wnt-3a induction measured after 12 hrs by qPCR analysis. It is filed as cell-based. The method in brief: as §1
Data set [11] has as its system IEC-6. Put plainly: Antagonist activity at Beta-catenin/TCF in rat IEC-6 cells assessed as inhibition of Wnt-3a-induced lgr5 expression up to 69 uM preincubated for 6 hrs followed by Wnt-3a induction measured after 12 hrs by qPCR analysis. It is filed as cell-based. The essentials:
as §1

Data set [12] deals with DLD-1. Put plainly: Downregulation of cyclin D1 protein level in human DLD1 cells at 3 to 10 uM after 20 hrs by Western blotting analysis. It counts as functional, cell-based. The method in brief: (§4)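 DLD-1 colorectal cancer cells treated with compound for 20 h in the dark. β-Catenin (free and total pools) and cyclin D1 protein levels assessed by Western blot.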
For orientation: In western blotting, separated proteins are transferred to a membrane and probed.

Data set [13] has as its system DLD-1. In words: Downregulation of total beta-catenin protein level in human DLD1 cells at 3 to 10 uM after 20 hrs by Western blotting analysis. It counts as functional, cell-based. The essentials:
as §4

The subject of data set [14] is IEC-6. Put plainly: Antagonist activity at Beta-catenin/TCF in rat IEC-6 cells assessed as inhibition of Wnt-3a-induced lgr5 expression up to 0.7 uM preincubated for 6 hrs followed by Wnt-3a induction measured after 12 hrs by qPCR analysis. It is filed as cell-based. The essentials: as §1
Data set [15] relates to IEC-6. In words: Antagonist activity at Beta-catenin/TCF in rat IEC-6 cells assessed as inhibition of Wnt-3a-induced axin2 expression up to 0.7 uM preincubated for 6 hrs followed by Wnt-3a induction measured after 12 hrs by qPCR analysis. It is filed as cell-based. The method in brief:
as §1

In data set [16] the test system is IEC-6. Put plainly: Antagonist activity at Beta-catenin/TCF in rat IEC-6 cells assessed as inhibition of Wnt-3a-induced axin2 expression up to 179 uM preincubated for 6 hrs followed by Wnt-3a induction measured after 12 hrs by qPCR analysis. It counts as cell-based. The essentials:
as §1

For data set [17], the system named is SW480. Put plainly: Downregulation of free beta-catenin protein level in human SW480 cells at 3 to 10 uM after 20 hrs by Western blotting analysis. It counts as functional, cell-based.
A short description of data set [18]: Downregulation of free beta-catenin protein level in HEK293T cells after 3 hrs by Western blotting analysis in presence of GSK3-beta antagonist SB216763 and proteasome inhibitor MG-132. It is filed as functional, cell-based. The settings on record: Homo sapiens; HEK-293T.
Data set [19] deals with DLD-1. Put plainly: Downregulation of free beta-catenin protein level in human DLD1 cells at 3 to 10 uM after 20 hrs by Western blotting analysis. It is filed as functional, cell-based. The method in brief: as §4
For data set [20], the system named is SW480. In words: Downregulation of total beta-catenin protein level in human SW480 cells at 3 to 10 uM after 20 hrs by Western blotting analysis. It is filed as functional, cell-based.
Data set [21] has as its system RKO. Put plainly: Antiproliferative activity against human RKO cells assessed as inhibition of colony formation at 1 to 3 uM after 2 weeks by crystal violet staining-based assay. It counts as functional, cell-based. The essentials: (§5)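 Colony formation assay. DLD-1 (bi-allelic APC mutation) and RKO (no β-catenin dysregulation) colon cancer cells seeded in medium with 10% serum containing compound. Surviving colonies visualised and counted two weeks after plating. Two independent experiments per concentration, each in triplicate. Compound incubations carried out in the dark.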

The test system of data set [22] is SW480. Put plainly: Downregulation of axin2 protein level in human SW480 cells after 20 hrs by Western blotting analysis. It is filed as functional, cell-based.
Data set [23] is described as follows: Downregulation of free beta-catenin protein level in HEK293T cells at 1 to 10 uM after 3 hrs by Western blotting analysis in presence of GSK3-beta antagonist SB216763. It is filed as functional, cell-based. The following applies: Homo sapiens, HEK-293T. The method in brief:
(§6)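 HEK293T cells treated with 5 μM SB216763 (GSK3β antagonist) together with various concentrations of compound, in the dark. Free and total β-catenin protein assessed by Western blot.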

The test system of data set [24] is DLD-1. In words: Antiproliferative activity against human DLD1 cells assessed as inhibition of colony formation at 1 to 3 uM after 2 weeks by crystal violet staining-based assay. It counts as functional, cell-based. The method in brief: as §5
Data set [25] can be described thus: Downregulation of free beta-catenin protein level in HEK293T cells after 3 hrs by Western blotting analysis in presence of dominant negative beta-TrCP. It is filed as functional, cell-based. The following applies: Homo sapiens; HEK-293T.
The test system of the next data set is HEK-293T. In words: Effect on total beta-catenin protein level in HEK293T cells at 1 to 10 uM after 3 hrs by Western blotting analysis in presence of GSK3-beta antagonist SB216763. It counts as functional, cell-based. The settings on record: Homo sapiens. The essentials: as §6
The subject of data set [26] is IEC-6. Put plainly: Antagonist activity at Beta-catenin/TCF in rat IEC-6 cells assessed as inhibition of Wnt-3a-induced axin2 expression up to 1.2 uM preincubated for 6 hrs followed by Wnt-3a induction measured after 12 hrs by qPCR analysis. It counts as cell-based. The essentials: as §1
In data set [27] the test system is IEC-6. In words: Antagonist activity at Beta-catenin/TCF in rat IEC-6 cells assessed as inhibition of Wnt-3a-induced lgr5 expression up to 1.2 uM preincubated for 6 hrs followed by Wnt-3a induction measured after 12 hrs by qPCR analysis. It is filed as cell-based. The method in brief:
as §1

The values below come from ChEMBL document CHEMBL2434910, “Investigation of 3-aryl-pyrimido[5,4-e][1,2,4]triazine-5,7-diones as small molecule antagonists of β-catenin/TCF transcription” (Bioorg Med Chem Lett, 2013).

The IC50 is the point on the concentration scale where inhibition reaches its midpoint.

Active and inactive are the calls of the source. No cut-off for these calls is given here.

On to `CCN(CC)CCOc1ccc(-c2nc3c(=O)n(C)c(=O)nc-3n(-c3ccccc3)n2)cc1`, for which the IC50 came to 300 nM in [1] and 260 nM in data set [7]. Besides, the t1/2 in the data set with Liver [2] came out at 34.7 min. Moreover, the Stability in the data set with Liver [3] is listed as 110%. Besides, the remaining at 10 min, 1 µM in data set [4] was determined as 92.2%. In addition, the remaining at 1 h, 1 µM in [5] was found to be 31.8%. Moreover, the remaining at 0.5 h, 1 µM in data set [6] was determined as 70.7%.

`Cn1ncnc2c(=O)n(C)c(=O)nc1-2`: the IC50 in [1] amounted to 330 nM; in data set [7], 290 nM. Besides, the inhibition entry in the data set with DLD-1 [8] and in the data set on RKO [9] was “Active” throughout.

With `CCN(CC)CCOc1ccc(-c2nnc3c(n2)c(=O)n(C)c(=O)n3C)cc1`, the inhibition entry with IEC-6 [10] and in the data set on IEC-6 [11] was “inactive” in each case.

As to `COc1c(C[C@@H](C)OC(=O)Oc2ccc(O)cc2)c2c3c(C[C@@H](C)OC(=O)c4ccccc4)c(OC)c(=O)c4c(O)cc(OC)c(c5c(OC)cc(O)c(c1=O)c52)c43` [CALPHOSTIN C], the IC50 in data set [1] came out at 550 nM; in [7], 390 nM.

As to `COc1ccc(-c2nc3c(=O)n(C)c(=O)nc-3n(C)n2)cc1`, the outcome in the data set on DLD-1 [12] and with DLD-1 [13] was Active. The IC50 in data set [1] worked out at 2670 nM; in data set [7], 1530 nM.

For `CCN(CC)CCOc1ccc(-c2nc3c(=O)n(C)c(=O)nc-3n(C)n2)cc1`, the inhibition entry with IEC-6 [14] and in the data set on IEC-6 [15] was “inactive” in each case.

`CCN(CC)CCOc1ccc(-c2nnc3c(n2)c(=O)n(C)c(=O)n3-c2ccccc2)cc1`: the inhibition result in the data set with IEC-6 [16] was “Active”. The IC50 in data set [7] amounted to 165000 nM.

Turning to `COc1ccc(-c2nc3c(=O)n(C)c(=O)nc-3n(-c3ccccc3)n2)cc1`, the IC50 is 2670 nM in data set [1] and 2100 nM in [7].

As to `Cn1nc(-c2ccc(Cl)cc2)nc2c(=O)n(C)c(=O)nc1-2`, the outcome (with DLD-1 [12]; with SW480 [17]; in the data set on DLD-1 [19]; in the data set on SW480 [20]; in [23]; in the data set on DLD-1 [13]) was Active. Further, in [25], the result was Active. Besides, the figures for the IC50 in data set [1] and in [7] were 1770 nM and 1530 nM, respectively. For the same molecule, the outcome (in [18]; with HEK-293T) was inactive. Further, the inhibition result with RKO [21] and in the data set on DLD-1 [24] was “Active” throughout. In addition, the Activity result in the data set with SW480 [22] was “Dose-dependent effect”.

With `COc1ccc(-c2nc3c(=O)n(C)c(=O)nc-3n(CCO)n2)cc1`, the inhibition result with IEC-6 [26] and in the data set with IEC-6 [27] was “inactive” each time.

Regarding `Oc1nc(-c2ccc(C(F)(F)F)cc2)nc2c1CSCC2`, the IC50 worked out at 640 nM in data set [1] and 2900 nM in data set [7].
